The text below walks through data of ChEMBL document CHEMBL1151475, “Thiopurine drugs azathioprine and 6-mercaptopurine inhibit Mycobacterium paratuberculosis growth in vitro” (2008).

The subject of test [1] is Mycobacterium avium subsp. paratuberculosis. The test is described as follows: Antituberculosis activity against Mycobacterium paratuberculosis JTC303 isolated from bovine assessed as minimum drug level required for killing after 56 days by MGIT 960 susceptibility test. The format is functional. Summed up: (§1)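 10^5 to 10^6 CFU from single-cell suspensions inoculated in duplicate into MGIT ParaTB medium with supplement and egg yolk. Drugs were at final 0.5–64.0 μg/ml, with 128.0 μg/ml added for some strains. Tubes were incubated at 37°C in MGIT 960. Inhibition is the lowest concentration giving a time to detection longer than a drug-free 1:100 inoculum control. Killing is no positive signal through 56 days.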

For test [2] the test system is unchanged. The test is described as follows: Antituberculosis activity against Mycobacterium paratuberculosis JTC303 isolated from bovine assessed as minimum drug level required for inhibition by MGIT 960 susceptibility test. The format is functional. Summed up:
as §1

In test [3] the test system is Mycobacterium avium. The test is described as follows: Antituberculosis activity against Mycobacterium avium EPA3 isolated from water assessed as minimum drug level required for killing within 15 days by MGIT 960 susceptibility test. The format is functional.
The subject of test [4] is Mycobacterium avium subsp. paratuberculosis. The test is described as follows: Antituberculosis activity against Mycobacterium paratuberculosis B244 isolated from bovine assessed as minimum drug level required for inhibition by MGIT 960 susceptibility test. The format is functional. Summed up: as §1
For test [5] the test system is unchanged. The test is described as follows: Antituberculosis activity against Mycobacterium paratuberculosis UCF-8 isolated from Crohn's disease patient assessed as minimum drug level required for killing after 56 days by MGIT 960 susceptibility test. The format is functional. In a few lines: as §1
Test [6] concerns Mycobacterium avium. The test is described as follows: Antituberculosis activity against Mycobacterium avium JTC48627 isolated from bison fecal sample assessed as minimum drug level required for killing within 15 days by MGIT 960 susceptibility test. The format is functional, Feces.
The test system of test [7] is Mycobacterium avium. The test is described as follows: Antituberculosis activity against Mycobacterium avium JTC48627 isolated from bison fecal sample assessed as minimum drug level required for inhibition by MGIT 960 susceptibility test. The format is functional, Feces. In a few lines: as §1
Test [8] has as its system Mycobacterium avium subsp. paratuberculosis. The test is described as follows: Antituberculosis activity against Mycobacterium paratuberculosis B238 isolated from bovine assessed as minimum drug level required for inhibition by MGIT 960 susceptibility test. The format is functional. In a few lines:
as §1

For test [9] the test system is unchanged. The test is described as follows: Antituberculosis activity against Mycobacterium paratuberculosis UCF-7 isolated from Crohn's disease patient assessed as minimum drug level required for killing after 56 days by MGIT 960 susceptibility test. The format is functional. In a few lines:
as §1

Test [10] shares this test system. The test is described as follows: Antituberculosis activity against Mycobacterium paratuberculosis B213 isolated from bovine assessed as minimum drug level required for killing after 56 days by MGIT 960 susceptibility test. The format is functional. Summed up:
as §1

The subject of test [11] is Mycolicibacterium phlei. The test is described as follows: Antituberculosis activity against Mycobacterium phlei ATCC 11758 assessed as minimum drug level required for killing after 56 days by MGIT 960 susceptibility test. The format is functional. Summed up: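 Duplicate MGIT ParaTB tubes with egg yolk and supplement received 10^5 to 10^6 CFU and thiopurine (in 0.05 M NaOH/10 mM PBS) at final 0.5 to 64.0 μg/ml, plus 128.0 μg/ml for some strains. Tubes were incubated at 37°C in the MGIT 960. The value is the minimum concentration whose tubes never signalled positive by 56 days.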

Test [12] deals with Mycobacterium avium. The test is described as follows: Antituberculosis activity against Mycobacterium avium 104 isolated from AIDS patient assessed as minimum drug level required for killing within 15 days by MGIT 960 susceptibility test. The format is functional.

For the compound `Sc1ncnc2nc[nH]c12` [MERCAPTOPURINE ANHYDROUS], the Activity was 32 µg/mL in [1]; 1 µg/mL in [2]; over 64 µg/mL in test [3]; 4 µg/mL in test [4]; 16 µg/mL in test [5]; over 64 µg/mL in test [6]. Also, the Activity in test [7] was 32 µg/mL; in [8] it was 4 µg/mL; in test [9], 8 µg/mL; in test [10], over 32 µg/mL; in test [11], 16 µg/mL; in test [12], over 64 µg/mL.
